The EternaBench riboswitch data

System: MS2 coat protein
Assay: apparent Kd, MS2 coat protein; higher = weaker binding; RNA-MaP array; FMN 200 µM where present
How it was run: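 Stalled E. coli RNA polymerase transcribed each design on Illumina sequencing-chip clusters. The clusters were titrated with SNAP-549-labelled MS2 coat protein, starting at 0.7 or 1.5 nM and doubling up to 3 µM, first without ligand and then with constant ligand, in 100 mM Tris-HCl pH 7.5, 80 mM KCl, 4 mM MgCl2, BSA, DTT, yeast tRNA and Tween-20. Green signal was normalised to red-channel RNA signal and to the control-cluster median Fmax. The apparent Kd is the median of filtered binding-curve fits made for each cluster.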

[1] = designed as: ON switch for flavin mononucleotide, no ligand
[2] = ligand present: flavin mononucleotide, designed as: ON switch for flavin mononucleotide
[3] = designed as: OFF switch for flavin mononucleotide, no ligand
[4] = ligand present: flavin mononucleotide, designed as: OFF switch for flavin mononucleotide

| Sequence | apparent Kd [1] [nM] | apparent Kd [2] [nM] | apparent Kd [3] [nM] | apparent Kd [4] [nM] |
| --- | --- | --- | --- | --- |
| GUCUGACAUGAGGAUCACCCAUGUAUUCGAGCAUGAGGAUAUAUGACUCGUCAUCGGCGGAUAGAAGGCAUGGUUG | 169 | 192 |  |  |
| GUGAAGUGAGGAUAUACGAGAGAGGCUGAACCGGACGAGAAGUAGAAGGCACAUGAGGAUCACCCAUGUAAGGA |  |  | 33 | 32.1 |
| GUGAAGUGAGGAUAUACGAGAGAGGCUGAACCGGACGAGAAGUAGAAGGCACAUGAGGAUCACCCAUGUACGGG |  |  |  | 236 |
| GUGAGGUAAGGAUAUAGUAGUGAAGGUAAAAUAUGAGAAUGCUAGAAGGUACAUGAGGAUCACCCAUGUUAGGG |  |  | 211 | 203 |
| GUGAGGUCAGGAUAUGCAUGGCGGGACUUGCGUCGUGGCGUGGAGAAGGGACAUGAGGAUCACCCAUGUGGAGC |  |  | 55.6 | 59.1 |
| GUGAGGUCAGGAUAUGCAUGGCGGGACUUGCGUCGUGGCGUGGAGAAGGGACAUGAGGAUCACCCAUGUGGAGU |  |  | 87.6 | 49.5 |
| GUGAGUAGUCAGGAUAUGCUGUACAAAAGUACAGCAGAAGGGAUUACAUGAGGAUCACCCAUGUUAUCUUCAUG |  |  | 185 | 510 |
| GUGAUCCCGGUUAGGAUAUUAGUGAUGUACACCUCUGAGAAGGGACAUGAGGAUCACCCAUGUCGCCUUGAAAC |  |  | 17.7 | 22.6 |
| GUGCAACAUGAGGAUCACCCAUGUCAGGAUAUGCGAAUUUCAUCAAAAGAUGAAAUUUGCAGAAGGGACUGCAC |  |  | 19 | 22.8 |
| GUGCACAUUCGAGGAUAUCGGAGAGAGAUCCUUCGAGAAGGCGAUUCAUGCUGUGUUAUUCUGGACAUGAGGAUCACCCAUGUG | 326 | 172 |  |  |
| GUGCAGAUGUAAGGAUAUCGACUGGAAUACAGUCGAGAAGGUACAUGAGGAUCACCCAUGUAAAUGAAAGAUAAUAAACUGCAC |  |  | 15.3 | 26.1 |
| GUGCCGAACCUAGGAUAUCUUAUCGGGUUCCGCCGUGGCUUAGCGACAUGAGGAUCACCCAUGUAAGAGAAGGAGGUGGUGGAG |  |  | 299 | 259 |
| GUGCCUAACUAGAAGGCCCAAUGCAAAGCAUAGGGAGGAUAUGGGUUUAAUAAAUAAACAUGAGGAUCACCCAUGUGGCACAAA | 45.5 | 10.1 |  |  |
| GUGCCUAACUAGAAGGCCGUAUGCAAAGCAUACGGAGGAUAUGGGUUCCGGAAACGGACAUGAGGAUCACCCAUGUGGCACAAA | 80.4 | 10.6 |  |  |
| GUGCCUUAUGAGAAGGCGAUCAUGAAACAUGAUCGAGGAUAUCAUGUAAACAUGAGGAUCACCCAUGUAUGGGUAUUAUGGUAC | 547 | 55.5 |  |  |
| GUGCCUUGGGAGAAGGUUACAUGCAAAGCAUUUAAAGGAUAUUCAUACCGGAAACGGACAUGAGGAUCACCCAUGUGGCACAAA | 870 | 145 |  |  |
| GUGCGAGGCUAGGAUAUUGUGGGUUUUUGUCUGCGAGAAGGAGCCACAUGAGGAUCACCCAUGUGGUGUUGCUC |  |  | 64.4 | 294 |
| GUGCGGUAGGAGAAGGACGGAGGCUUCUUUUCAUACAUGAGGAUCACCCAUGUAGGAUAUCCUACCUCACGCGGCCUACUUCUG |  |  | 5.22 | 5.06 |
| GUGCUGCAGCUGUGCACGAGACAUGAGGAUCACCCAUGUGACAGAAGGGACUUGUUAAAGGUAGGUCAGGAUAUGUCUUAAAAG | 107 | 37.3 |  |  |

| Sequence | apparent Kd [1] [nM] | apparent Kd [2] [nM] | apparent Kd [3] [nM] | apparent Kd [4] [nM] |
| --- | --- | --- | --- | --- |
| GUGGUCAGACAUGAGGAUCACCCAUGUGGAAUAAAUAACACACAGGAUAUCUAAUAUAAAAUAUAAGAGAAGGGUGGAUUGGUG | 273 | 182 |  |  |
| GUGGUCAGACAUGAGGAUCACCCAUGUGGAAUAAAUAACACACAGGAUAUGUAAUAUAAAAUAUAACAGAAGGGUGGAUUGGUG | 352 | 181 |  |  |
| GUGGUCAGACAUGAGGAUCACCCAUGUGGAAUAAAUAAGGGACAGGAUAUUCAAUAUAGGAUAUAGAAGAAGGGUUGGUUGGUG | 96.1 | 125 |  |  |
| GUGGUGCUAAAGAAGCACAUGAGGAUCACCCAUGUGCCGACACAGGAUAUCGACCGCGUUGGCGUCGAGAAGGGUGAGCCUACU | 63.4 | 34.4 |  |  |
| GUGUACAGAGGAUAUACAAGAGGAGUUACGAAAGUAACUUCACAUGAGGAUCACCCAUGUAGAAGGCUGUACAC |  |  | 24.6 | 39.5 |
| GUGUACAGAGGAUAUACACGAAUCUAGCGAAGCUAGGUUUGACAUGAGGAUCACCCAUGUAGAAGGCUGUACAC |  |  | 16.1 | 24.2 |
| GUGUACAGAGGAUAUACAUAAGCAUGGAAACAUGCAACCUCACAUGAGGAUCACCCAUGUAGAAGGCUGUACAC |  |  | 161 | 65.3 |
| GUGUACAGAGGAUAUACUCGAAUCUAGCGAAGCUAGGUUUGACAUGAGGAUCACCCAUGUAGAAGGCUGUACAC |  |  | 14.6 | 18.9 |
| GUGUACGGAGGAUAUAUGUGGGCAGGCUGACCUGCAGCUUCACAUGAGGAUCACCCAUGUAGAAGGCUGUACAC |  |  | 22.7 | 114 |
| GUGUGUUGCGGGCAGGAUAUGUAUUUGAGUACAUGAGGAUCACCCAUGUGCGCCUGUUUCAGGCGACAGAAGGGCCUAUCGCGAC | 159 | 30.9 |  |  |
| GUGUUACAUGAGGAUCACCCAUGUUGUUUUAGAUAAGGAUAUAUGGUAACGAGAGAAAUAAUAGAAGGUAUUAGGC | 33.4 | 23.1 |  |  |
| GUUAAACAUGAGGAUCACCCAUGUAAGGAUAUGCUGCGGUCGCGAUGAAGUGACUGCAGCAGAAGGUACAAUUG |  |  | 109 | 75.9 |
| GUUAAGGUAGGAUAUACGAUAAUAUAGGGUAGAGAUAUAACACAUGAGGAUCACCCAUGUAGAAGGACCAAUUG |  |  | 25.3 | 75.2 |
| GUUAGACAUGAGGAUCACCCAUGUGAGGAUAUGAUGCGAAUAAAGAAUGAAGUAAGCAUCAGAAGGCACAUAUG |  |  | 267 | 381 |
| GUUAUAGGAGGAUAUACAUGAGGAUCACCCAUGUCUCACCCAUGGCAACGAACCUAUUGUAGAAGGCUUGAAGA |  |  | 74.5 | 182 |
| GUUAUUAACAAGAAGGCAUACAUGAGGAUCACCCAUGUUCUACAUGGAUAAUGAGGAUAUUGCUAAUACAUGAGGAUCACCCAU |  |  | 48.8 | 53.8 |
| GUUCUGCUAGGAUAUGCAUCAACGGGAUAGCCUACGCGGAAACAUGAGGAUCACCCAUGUAGAAGGAGCUGAAC |  |  | 30.3 | 30.6 |
| GUUCUUCCUGUGAGGAUAUCCAUGUUUCGGUUUGUGGAGAAGGUACAUGAGGAUCACCCAUGUCACCCGCGUUU |  |  | 14.1 | 15.8 |
| GUUGCACAAGUUAACAUGAGGAUCACCCAUGUCAAAAGACAUGAGGAUAUGGAUCUGAAGAAGAUCCAGAAGGCAUAAUGCUAA | 796 | 117 |  |  |

| Sequence | apparent Kd [1] [nM] | apparent Kd [2] [nM] | apparent Kd [3] [nM] | apparent Kd [4] [nM] |
| --- | --- | --- | --- | --- |
| GUUGGGUGUCAUGUCGCACAUGAGGAUCACCCAUGUAGGAGGUAGGAUAUCCACGAGAAACAAGCGGAGAAGGGCCAUUAGCGU |  |  | 27.9 | 31.3 |
| GUUGUAUUAAGUUCAUACUAUAUGAUAGAAGGUGAAAGAUAGACAUGAGGAUCACCCAUGUAAUUCAAGGAUAUGUAGUUACUC | 28.4 | 20.4 |  |  |
| GUUUACCGAGGAUAUACAUGAGGAUCACCCAUGUUCCUAAUAAACAUCGGUUCAGCGUGUAGAAGGCGGACCUA |  |  | 22.5 | 53.9 |
| GUUUCGUGAGGAUAUGUGGCUUCGAUCGUGCGAUCGAGGCUACAGAAGGCACAUGAGGAUCACCCAUGUUCCUC |  |  | 45.2 | 612 |
| GUUUCUAUAAGUUAUAAUUAACAGUCAGAAGGUGAUACUACGACAUGAGGAUCACCCAUGUAAUUCAAGGAUAUGAACUUAAUC | 1120 | 539 |  |  |
| GUUUGACAUGAGGAUCACCCAUGUAAGGAUAUACGAGUAGCUGCUAGGUAGUUAGUAUGUAGAAGGUGCGUGUU |  |  | 65.7 | 62.6 |
| GUUUGAUUGUAGAAGGUACUUAAUACUCAUGUUACAUGAGGAUCACCCAUGUUUCUACAUUAUUGUAAGGAUAUACAUAACUCA | 259 | 48.6 |  |  |
| GUUUUUCCUCAUGUACAUGAGGAACAUGAGGAUCACCCAUGUAGAAGGAUUUCCCUUAAAUUAAAAUAGGAUAUACAUAUAUUU |  |  | 88.6 | 58.9 |
| UAAAAGCAAGGAUAUACAUGAGGAUCACCCAUGUGAGGCUAAGUCUGCCAUGGCUCAGGUAGAAGGUGCGUCGA |  |  | 51.3 | 241 |
| UAAAAGCUAGGAUAUACAUGAGGAUCACCCAUGUCACGGGUCCACUCAUCCUAUACGUGUAGAAGGAGCGACCC |  |  |  | 19.2 |
| UAAAGUUAAGGAGGAUAUUACAUGAGGAUCACCCAUGUAAUGGGCUCGGUGUAAGAAGGCCUUGAGUCGAAGUUUCGGAUGAGG |  |  | 9.55 | 21.4 |
| UAAAUCAAGUCAGGAUAUCGUGCGGUUGGUCGUUACAUGAGGAUCACCCAUGUCUUCCGUUAGCUCGAGAAGGGACGUGAGCCC | 40 | 11.5 |  |  |
| UAAAUCUAGUAAGGAUAUACACGAGAUUCAAGUGUAGAAGGUACUUACAUGAGGAUCACCCAUGUAUACAUGGAUAAUAGAUAU | 234 | 109 |  |  |
| UAAAUUCGAAACAUGAGGAUCACCCAUGUGUUGUGGUUUAUAUAGGAUAUGUGGAUACUUUUUUGACAGAAGGAUGAUGGUACU | 13.2 | 10.9 |  |  |
| UAAAUUUACAAGAAGGCUAACAUGAGGAUCACCCAUGUUGUACAUGGAUAUAGAGGAUAUUGCUAAUAAUUAUUUAUCAUAAUU |  |  | 24.2 | 19.5 |
| UAACAUGUCCGAGGAUAUCUGGAAACAUUUUCAAGAGAAGGCGGACAUGAGGAUCACCCAUGUCUCUCCUCAUCAACUACAAAU |  |  | 8.61 | 57.5 |
| UAAGAGUGAGGAUAUACGUCGCUGGUCCGGAUGGACGCAUGACAUGAGGAUCACCCAUGUAGAAGGCACAAAAC |  |  | 35 | 130 |
| UAAGAUUAUGUAGGAUAUGGUUAUCUAUGUCUAGUUACUAGACAUAGAUAACCAGAAGGACAUGAGGAUCACCCAUGUUGAAUG |  |  | 10.3 | 44.4 |
